Screens as filed in PubChem.
SENP1 FRET inh – human SENP1 catalytic domain inhibitors, primary screen, biochemical, FRET, uHTS; Sentrin-specific protease 1 (Homo sapiens), Q9P0U3; recombinant SENP1 catalytic domain, CyPet-SUMO1-YPet FRET cleavage; inhibition, % at 10 µM; 360,000 tested, 0.21% active;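 active = inhibition at least 30% at 10 µM, raw YFP signal under a set limit, fluorescence ratio 0.5 to 1.5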;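 note: 0% = enzyme with DMSO and 100% = no enzyme wells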
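Test system: hSENP1 catalytic domain, recombinant; Amount: 20 pM final SENP1 enzyme; Medium: Tris pH 8 buffer plus EDTA, NaCl, BME, BSA, NP40, catalase; Schedule: 50 min enzyme reaction, room temperature, light-protected; Technique: FRET fluorescence in CFP and YFP emission channels; Controls: no-enzyme wells low, DMSO-plus-enzyme wells high control.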
SENP6 inh – SENP6 protease inhibitors, primary screen, biochemical, luminescence, uHTS; Recombinant SENP6 catalytic domain, aminoluciferin luminescence; AID 2599, 2010; inhibition, % at 10 µM; 330,000 tested, 1.8% active; Sentrin-specific protease 6 (Homo sapiens), Q9GZR1;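 active = inhibition above about 50% at the single tested dose, limit read from the data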;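 note: plate controls were DMSO wells with enzyme for no effect and DMSO wells lacking enzyme for full effect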
SENP8 block-1 – SENP8 protease inhibitors, primary screen, biochemical, luminescence; Sentrin-specific protease 8 (Homo sapiens), Q96LD8; purified SENP8, Z-RLRGG-aminoluciferin cleavage; inhibition, % at 10 µM; 330,000 tested, 1.2% active; in the data active = inhibition above about 50%
Target sequence (Q96LD8 whole entry, looked up): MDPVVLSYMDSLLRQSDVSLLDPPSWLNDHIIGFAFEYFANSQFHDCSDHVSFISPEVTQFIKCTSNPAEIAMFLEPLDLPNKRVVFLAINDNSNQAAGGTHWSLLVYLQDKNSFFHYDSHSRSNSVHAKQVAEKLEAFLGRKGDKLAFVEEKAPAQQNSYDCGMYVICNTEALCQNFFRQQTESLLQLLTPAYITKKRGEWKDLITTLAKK
SENP7 inh – SENP7 protease inhibitors, primary screen, biochemical, luminescence, uHTS | recombinant SENP7, Z-RLRGG-aminoluciferin luminescence, 40 min | inhibition, % at 5 µM | 330,000 tested, 1.5% active | AID 434973, 2010;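 active = inhibition above about 50% at the single test dose, limit read from the data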;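 note: plate controls were DMSO with enzyme for no effect and no enzyme buffer wells for full effect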
Target sequence (Q9BQF6 706-1050 limits assumed): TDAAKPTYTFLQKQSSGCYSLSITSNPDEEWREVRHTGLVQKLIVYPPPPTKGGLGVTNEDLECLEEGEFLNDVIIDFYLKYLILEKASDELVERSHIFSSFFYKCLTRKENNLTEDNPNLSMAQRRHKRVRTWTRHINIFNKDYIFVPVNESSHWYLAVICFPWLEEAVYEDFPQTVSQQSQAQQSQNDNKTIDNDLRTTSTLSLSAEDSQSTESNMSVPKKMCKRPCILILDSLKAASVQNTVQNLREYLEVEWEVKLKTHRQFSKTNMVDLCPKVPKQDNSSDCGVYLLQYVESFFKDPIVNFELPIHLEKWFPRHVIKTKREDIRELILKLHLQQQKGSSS
Apaf1 inhib – inhibitors of human Apaf-1 apoptosome, primary screen, biochemical, DEVD-Rh110 fluorescence, uHTS. Apoptotic protease-activating factor 1 (Homo sapiens), O14727. reconstituted apoptosome caspase-3 activity. AID 489030, 2010. 330,000 tested, 0.71% active. inhibition, % at 20 µM; active = inhibition of at least 40% at 20 µM;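 note: plate controls were DMSO wells for no effect and DEVD-CHO caspase inhibitor wells for full effect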
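System – cell-free apoptosome with Apaf-1, procaspase-3 and caspase-9 · Buffer or medium – pH 7.5 Hepes buffer with CHAPS, BSA, DTT · Also added – cytochrome c with DEVD-Rh110 · Times – 30 min compound preincubation, 50 min activation, room temperature · Technique – Rh110 fluorescence intensity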
SENP8 block-2 – human SENP8 protease inhibitors, primary screen, biochemical, fluorescence, Nedd8 protein substrate, uHTS | Sentrin-specific protease 8 (Homo sapiens), Q96LD8 | recombinant SENP8 | inhibition, % at 20 µM | 360,000 tested, 0.64% active | AID 602440, 2012; in the data active = inhibition mostly above about 40%, no sharp cut-off; inactive = mostly below about 27%
SENP8 inh conf – human SENP8 protease inhibitors, confirmation, biochemical, Nedd8 protein substrate, single concentration; shares compounds with SENP8 block-2; purified SENP8, Nedd8-AMC/pro-Nedd8 cleavage fluorescence, 30 min; inhibition, % at 25 µM; 1,400 tested, 15% active; AID 624319, 2012; in the data active = inhibition mostly above about 39%, no sharp cut-off; inactive = mostly below about 34%
* = called active by the depositor; i = inactive; . = no result given; ! = a repeat was not active. The list is not random: actives were taken first. Their share in the collection is about 2.9%.

SMILES | SENP1 FRET inh | SENP6 inh | SENP8 block-1 | SENP7 inh | Apaf1 inhib | SENP8 block-2 | SENP8 inh conf
CC(=O)Nc1nc(COc2ccccc2)cs1 | 1 | -5 | -3 | 2 | -12 | 10 | .
CCCCOc1ccc(C2CCC(C(C)=O)C(C)C2)cc1 (stereo unspecified) | 3 | 11 | 1 | 7 | -9 | 17 | .
COC(=O)C1SCCN1S(=O)(=O)c1ccc(Cl)cc1 (stereo unspecified) | 1 | -2 | -11 | -3 | 6 | 42* | 12
COc1ccc(C(C)(C)C)cc1NC(=O)COc1ccc(-c2nnco2)cc1 | 2 | -8 | 6 | -4 | 10 | -1 | .
COc1ccc(N(CC(=O)NC2CCCCC2)C(=O)CCC(=O)Nc2nc(C)cs2)cc1OC | 2 | 0 | 2 | 5 | 3 | 5 | .
O=C(Nc1cccc(Cl)c1)c1ccc(NCC2CCCO2)c([N+](=O)[O-])c1 (stereo unspecified) | 19 | -11 | 5 | -7 | -11 | 44* | 13
S=C(Nc1ccccc1)N1N=CCC1c1ccccc1 (stereo unspecified) | 2 | -17 | -18 | -11 | 5 | -14 | .
Cc1ccc(S(=O)(=O)N2CCCCC2)cc1C(=O)NCCN1CCOCC1 | 1 | 3 | 6 | -1 | 0 | 3 | .
CCc1ccc(C(O)c2ncc(-c3cccc(OC)c3)[nH]2)cc1 (stereo unspecified) | -2 | . | . | . | . | -7 | .
O=c1c2ccccc2c(C=NCCc2ccccc2)c(O)n1Cc1ccccc1 | 1 | 6 | 26 | 21 | 11 | 47* | 51*
COc1ccc2c3c1OC1CC(O)C=CC31CCN(C)C2 (stereo unspecified) | 0 | -6 | -8 | -4 | -13 | 42*! | 8
CC(=O)Nc1ccc(NC2=C(Cl)C(=O)c3ccccc3C2=O)cc1 | . | 12 | 24 | 10 | 38 | . | .
O=[N+]([O-])c1ccc(/C=[N+](\[O-])CCO)o1 | -1 | 7 | 5 | -2 | 7 | 45* | 18
CC(C)(C)c1cc(C(=O)NNc2cccc(Cl)c2)n(Cc2ccccc2)n1 | 1 | -8 | -4 | -6 | 6 | 43* | 20
COc1ccc(-c2nnc(SC)nc2-c2ccc(OC)c([N+](=O)[O-])c2)cc1[N+](=O)[O-] | -2 | -13 | -1 | -6 | 36 | 49* | 32
CCCn1c2ccc(F)cc2c2nnc(NN)nc21 | -1 | 9 | 0 | -3 | 22 | 70* | 17
Cc1ccc(CN2C(=O)C(CC(C)C)Nc3ncnc(N4CCCCC4)c32)cc1 (stereo unspecified) | 1 | . | . | . | . | 0 | .
COc1ccc(CCNC(=O)c2coc(=O)c(Br)c2)cc1 | . | -24 | -7 | -7 | 10 | . | .
COc1cc(SC#N)ccc1N=Cc1c(C)[nH]n(-c2ccc(Cl)cc2)c1=O | 65 | 8 | -14 | -2 | 25 | 61* | 12
Cn1cnc2c(=O)[nH]cc([N+](=O)[O-])c21 | -1 | 9 | 4 | 12 | 12 | 84* | 59*
CCOC(=O)CC(=O)Nc1nc2ccccc2s1 | 3 | 2 | -4 | 1 | 6 | 14 | .
O=[N+]([O-])c1cccc(-c2ccc(/C=N/NC(=S)Nc3cccc(F)c3)o2)c1 | 2 | -18 | 6 | -2 | 12 | 52* | 11
CCOC(=O)c1cnc(SCC(=O)c2ccc(C)cc2)nc1N | 3 | 12 | 2 | -3 | -8 | 13 | .
Nc1nnnn1/N=C/c1cc(Br)ccc1O | -4 | 3 | 2 | 5 | -13 | 10 | .
C/C(=N\NS(=O)(=O)c1ccc(C(C)(C)C)cc1)c1ccccc1 | 1 | -22 | -6 | -13 | 24 | 7 | .
SMILES | SENP1 FRET inh | SENP6 inh | SENP8 block-1 | SENP7 inh | Apaf1 inhib | SENP8 block-2 | SENP8 inh conf
C=CCSc1nc2c(N)ncnc2n1C1OC(CO)C(O)C1O (stereo unspecified) | 1 | . | . | . | . | 8 | .
Cc1nc(CS(=O)(=O)c2ccccn2)sc1C(=O)NNC(=O)c1c(F)cccc1Cl | 2 | 1 | 0 | 7 | 21 | 42* | 14
CCc1nc2c(OCC=C(C)C)cccn2c1N(C)C(=O)c1ccccc1F | -4 | . | . | . | . | 41* | 15
CC(C)C1NCCc2c1sc1ccccc21 (stereo unspecified) | 3 | 4 | -2 | 0 | 2 | 43* | -8
COc1ccccc1Nc1c([N+](=O)[O-])cc(C)cc1[N+](=O)[O-] | 3 | -3 | -8 | -2 | 5 | 25 | .
Cc1ccc(C)c(N2CC(C(=O)Nc3nccs3)CC2=O)c1 (stereo unspecified) | 2 | -30 | -4 | -2 | 10 | 13 | .
CCNC(=O)C1(C)CCN(Cc2cccc(C(F)(F)F)c2)C1 (stereo unspecified) | 0 | . | . | . | . | 19 | .
O=C(/C=C/[C@H]1O[C@@H](n2cnc3c(NC(=O)c4ccccc4)ncnc32)[C@H](O)[C@@H]1O)NCCCN1CCCC1=O | 2 | . | . | . | . | 11 | .
O=C(COC(=O)c1ccc([N+](=O)[O-])o1)NCc1ccc2c(c1)OCO2 | 2 | 20 | 6 | -1 | 38 | 41* | 76*
CCOc1cc2c(cc1OC)C(NC(=O)c1ccco1)CC2=O (stereo unspecified) | 0 | -11 | -3 | -7 | 1 | 0 | .
COc1ccc(Cl)cc1NS(=O)(=O)N1CCOCC1 | -1 | 6 | 6 | -5 | 7 | 8 | .
CC(=O)Nc1cc([N+](=O)[O-])ccc1N1CCOCC1 | -1 | -5 | 5 | 3 | -17 | 16 | .
Cc1nc(C)c(-c2csc(Nc3ccc(F)cc3)n2)s1 | 1 | -1 | -2 | 1 | 18 | -14 | .
COc1ccc(C(=O)OCC#CCSc2nnc(-c3cccc4ccccc34)o2)cc1 | 2 | 6 | 3 | -1 | 13 | -224 | .
CCOC(=O)[C@]12CCCC=C1N(CCC1=CCCCC1)C(=O)[C@H](CC(=O)NCCCN1CCCC1=O)C2 | 0 | . | . | . | . | 42* | 9
C(=Nc1ccccc1)c1ccc[nH]1 | -5 | . | . | . | . | 20 | .
COC/C=C/C1=CC2=CC(=O)C(C)(OC(=O)c3cnc4ccccc4n3)C(=O)C2=CN1C1CC1 (stereo unspecified) | -20 | 20 | -4 | 4 | 33 | 52* | 53*
CCCCC1Cc2[nH][nH]c(=O)c2C(c2ccc(F)cc2)O1 (stereo unspecified) | 4 | . | . | . | . | 19 | .
COc1ccc(O)cc1 | 3 | -1 | 7 | -2 | -11 | 48* | 6
COc1ccc(/C=N/Nc2nc(C)c([N+](=O)[O-])c(N(C)c3ccccc3)n2)cc1OC | 0 | -10 | 5 | 2 | 14 | 53* | 6
